From ChEMBL document CHEMBL1122765, “Cyclic melanotropins. 5. Importance of the C-terminal tripeptide (Lys-Pro-Val)” (1984)
Bridge positions count the residues as written; N and C are the ends. Peptide text beside a SMILES is read from it.

Key:
Mus musculus = organism: Mus musculus; experiment: Adenylate cyclase activity in vitro in the membrane fraction from S-91 mouse melanoma tumors activity measured relative to alpha-MSH; type: functional, cell membranes
How it was run: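 Particulate membrane fraction from S-91 (Cloudman) melanoma tumors grown in […] mice. Adenylate cyclase measured as conversion of [α-³²P]ATP to [³²P]cAMP, with cAMP isolated and detected by the Salomon method. Potency relative to α-MSH from parallel dose–response curves.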

Lithobates pipiens = experiment: Ability to stimulate melanosome dispersion in vitro in the frog skin activity measured relative to alpha-MSH; type: functional
How it was run: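 Rana pipiens skin in vitro; melanosome dispersion read as skin darkening. Test solutions made by serial dilution from a 10⁻⁴ M stock. n = 6 or more skins per point, mean ± SE. Potency relative to α-MSH derived from parallel dose–response curves over the linear portion.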

Anolis carolinensis = experiment: Ability to stimulate melanosome dispersion in vitro in the lizard skin activity measured relative to alpha-MSH; type: functional
How it was run: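 Anolis carolinensis skin in vitro; melanosome dispersion read as skin darkening. Test solutions serially diluted from a 10⁻⁴ M stock. n = 6 skins per point, mean ± SE. Relative potency versus α-MSH taken from parallel dose–response curves over the linear range.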

Row | Compound | Relative potency (Mus musculus) | Relative potency (Lithobates pipiens) | Relative potency (Anolis carolinensis)
1 | CC(=O)N[C@H]1CSSC[C@@H](C(=O)N[C@@H](CCCCN)C(=O)N2CCC[C@@H]2C(=O)N[C@H](C(N)=O)C(C)C)NC(=O)[C@H](Cc2c[nH]c3ccccc23)NC(=O)[C@@H](CCCN=C(N)N)NC(=O)[C@H](Cc2ccccc2)NC(=O)[C@@H](Cc2c[nH]cn2)NC(=O)[C@H](CCC(=O)O)NC1=O | 1.1 | – | –
2 | CC(=O)N[C@H]1CSSC[C@@H](C(N)=O)NC(=O)[C@H](Cc2c[nH]c3ccccc23)NC(=O)[C@@H](CCCN=C(N)N)NC(=O)[C@H](Cc2ccccc2)NC(=O)[C@@H](Cc2c[nH]cn2)NC(=O)[C@H](CCC(=O)O)NC1=O | 0.016 | – | –
3 | CC(=O)N[C@H]1CSSC[C@@H](C(=O)N[C@@H](CCCCN)C(=O)N2CCC[C@H]2C(N)=O)NC(=O)[C@H](Cc2c[nH]c3ccccc23)NC(=O)[C@H](CCCN=C(N)N)NC(=O)[C@@H](Cc2ccccc2)NC(=O)[C@H](Cc2c[nH]cn2)NC(=O)[C@H](CCC(=O)O)NC1=O | – | 20 | 6
4 | CC(=O)N[C@@H](CO)C(=O)N[C@@H](Cc1ccc(O)cc1)C(=O)N[C@@H](CO)C(=O)N[C@H]1CSSC[C@@H](C(=O)N[C@@H](CCCCN)C(=O)N2CCC[C@H]2C(=O)N[C@H](C(N)=O)C(C)C)NC(=O)[C@H](Cc2c[nH]c3ccccc23)NC(=O)[C@H](CCCN=C(N)N)NC(=O)[C@H](Cc2ccccc2)NC(=O)[C@H](Cc2c[nH]cn2)NC(=O)[C@H](CCC(=O)O)NC1=O (Ac-SYSCEHFRWCKPV-NH2; disulfide 4-10) | – | 10 | 2
5 | CC(=O)N[C@H]1CSSC[C@@H](C(=O)N[C@@H](CCCCN)C(=O)N2CCC[C@H]2C(N)=O)NC(=O)[C@H](Cc2c[nH]c3ccccc23)NC(=O)[C@H](CCCN=C(N)N)NC(=O)[C@H](Cc2ccccc2)NC(=O)[C@H](Cc2c[nH]cn2)NC(=O)[C@H](CCC(=O)O)NC1=O | – | 10 | 1.5
6 | CC(=O)N[C@H]1CSSC[C@@H](C(=O)N[C@@H](CCCCN)C(=O)N2CCC[C@H]2C(=O)N[C@H](C(N)=O)C(C)C)NC(=O)[C@H](Cc2c[nH]c3ccccc23)NC(=O)[C@H](CCCN=C(N)N)NC(=O)[C@H](Cc2ccccc2)NC(=O)[C@H](Cc2c[nH]cn2)NC(=O)[C@H](CCC(=O)O)NC1=O | – | 30 | 0.6
7 | CC(=O)N[C@H]1CSSC[C@@H](C(N)=O)NC(=O)[C@H](Cc2c[nH]c3ccccc23)NC(=O)[C@H](CCCN=C(N)N)NC(=O)[C@H](Cc2ccccc2)NC(=O)[C@H](Cc2c[nH]cn2)NC(=O)[C@H](CCC(=O)O)NC1=O | – | 0.06 | 0.003
8 | CSCC[C@H](NC(C)=O)C(=O)N[C@@H](CCC(=O)O)C(=O)N[C@@H](Cc1c[nH]cn1)C(=O)N[C@@H](Cc1ccccc1)C(=O)N[C@@H](CCCN=C(N)N)C(=O)N[C@@H](Cc1c[nH]c2ccccc12)C(=O)NCC(N)=O | 0.03 | 0.0007 | 0.03
9 | CC(=O)N[C@H]1CSSC[C@@H](C(=O)N[C@@H](CCCCN)C(N)=O)NC(=O)[C@H](Cc2c[nH]c3ccccc23)NC(=O)[C@H](CCCN=C(N)N)NC(=O)[C@H](Cc2ccccc2)NC(=O)[C@H](Cc2c[nH]cn2)NC(=O)[C@H](CCC(=O)O)NC1=O | – | 0.16 | 0.07
10 | CC(=O)N[C@H]1CSSC[C@@H](C(=O)N[C@@H](CCCCN)C(N)=O)NC(=O)[C@H](Cc2c[nH]c3ccccc23)NC(=O)[C@@H](CCCN=C(N)N)NC(=O)[C@H](Cc2ccccc2)NC(=O)[C@@H](Cc2c[nH]cn2)NC(=O)[C@H](CCC(=O)O)NC1=O | 0.16 | – | –
11 | CC(=O)N[C@H]1CSSC[C@@H](C(=O)N[C@@H](CCCCN)C(=O)N2CCC[C@@H]2C(N)=O)NC(=O)[C@H](Cc2c[nH]c3ccccc23)NC(=O)[C@@H](CCCN=C(N)N)NC(=O)[C@H](Cc2ccccc2)NC(=O)[C@@H](Cc2c[nH]cn2)NC(=O)[C@H](CCC(=O)O)NC1=O | 1.4 | – | –
